Among the data in ChEMBL document CHEMBL3097999, “Synthesis and biological evaluation of novel substituted 1,3,4-thiadiazole and 2,6-di aryl substituted imidazo [2,1-b] [1,3,4] thiadiazole derivatives” (2014) are zone of inhibition values, retold here.

Common to all, as to format: functional
Holding throughout (details): read-out: DIZ

Experiment [1] deals with Bacillus subtilis. Description: Antimicrobial activity against Bacillus subtilis at 0.5 mg/ml by well plate method. The method in brief: (§1)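 Agar well-plate diffusion against E. coli, B. subtilis and P. aeruginosa. Test compounds dissolved in DMSO at 1 and 0.5 mg/mL and placed in wells. Streptomycin was the reference drug. Read-out is the zone of inhibition.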
Experiment [2] deals with Escherichia coli. Description: Antimicrobial activity against Escherichia coli at 1 mg/ml by well plate method. The gist of the method:
as §1

Experiment [3] deals with Aspergillus flavus. Description: Antimicrobial activity against Aspergillus flavus at 1 mg/ml by well plate method. The method in brief: (§2)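 Fungal well-plate diffusion against Candida albicans, Aspergillus flavus and Chrysosporium keratinophilum. Compounds in DMSO at 1 and 0.5 mg/mL, with fluconazole as the reference drug. Activity scored as the zone of inhibition.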
The subject of experiment [4] is Chrysosporium keratinophilum. Nature of the experiment: Antimicrobial activity against Chrysosporium keratinophilum at 1 mg/ml by well plate method. The method in brief: as §2
Experiment [5] deals with Aspergillus flavus. Nature of the experiment: Antimicrobial activity against Aspergillus flavus at 0.5 mg/ml by well plate method. The gist of the method:
as §2

Experiment [6] concerns Candida albicans. Description: Antimicrobial activity against Candida albicans at 1 mg/ml by well plate method. The gist of the method: as §2
For experiment [7], the system named is Pseudomonas aeruginosa. Description: Antimicrobial activity against Pseudomonas aeruginosa at 0.5 mg/ml by well plate method. The method in brief: as §1
The test system of experiment [8] is Pseudomonas aeruginosa. Description: Antimicrobial activity against Pseudomonas aeruginosa at 1 mg/ml by well plate method. The gist of the method: as §1
The test system of experiment [9] is Candida albicans. Description: Antimicrobial activity against Candida albicans at 0.5 mg/ml by well plate method. The method in brief: as §2
The test system of experiment [10] is Escherichia coli. Nature of the experiment: Antimicrobial activity against Escherichia coli at 0.5 mg/ml by well plate method. The method in brief: as §1
Experiment [11] relates to Bacillus subtilis. Nature of the experiment: Antimicrobial activity against Bacillus subtilis at 1 mg/ml by well plate method. The method in brief: as §1
The subject of experiment [12] is Chrysosporium keratinophilum. Description: Antimicrobial activity against Chrysosporium keratinophilum at 0.5 mg/ml by well plate method. The gist of the method:
as §2

Regarding `CC(C)(C)C(=O)Nc1nnc(-c2ccc(N3CCOCC3)c([N+](=O)[O-])c2)s1`, the zone of inhibition at 500 µg/mL amounted to 9 mm with Bacillus subtilis [1]; 2 mm in the experiment with Aspergillus flavus [5]; 10 mm with Pseudomonas aeruginosa [7]; 3 mm with Candida albicans [9]; 10 mm in the experiment with Escherichia coli [10]; 2 mm in [12]. For the same compound, the zone of inhibition at 1000 µg/mL worked out at 12 mm in the experiment with Escherichia coli [2]; 5 mm in the experiment on Aspergillus flavus [3]; 4 mm in experiment [4]; 5 mm in the experiment on Candida albicans [6]; 13 mm with Pseudomonas aeruginosa [8]; 11 mm in the experiment with Bacillus subtilis [11].
With `CC(C)(C)C(=O)Nc1nnc(-c2ccc(N3CCC(c4ccc(C(F)(F)F)cc4)CC3)c([N+](=O)[O-])c2)s1`, the zone of inhibition at 500 µg/mL in the experiment on Bacillus subtilis [1] worked out at 5 mm; in the experiment on Aspergillus flavus [5] it was 5 mm; with Pseudomonas aeruginosa [7], 6 mm; in the experiment on Candida albicans [9] it was 4 mm; in the experiment on Escherichia coli [10], 5 mm; in experiment [12] it was 5 mm. The zone of inhibition at 1000 µg/mL with Escherichia coli [2] turned out to be 8 mm; with Aspergillus flavus [3] it was 8 mm; in experiment [4], 7 mm; in the experiment on Candida albicans [6], 7 mm; with Pseudomonas aeruginosa [8], 7 mm; in the experiment on Bacillus subtilis [11], 7 mm.
Turning to `CC(C)(C)C(=O)Nc1nnc(-c2ccc(NC3CCCC3)c([N+](=O)[O-])c2)s1`, the zone of inhibition at 500 µg/mL was 3 mm with Bacillus subtilis [1]; 2 mm in the experiment with Aspergillus flavus [5]; 2 mm in the experiment on Pseudomonas aeruginosa [7]; 2 mm in the experiment with Candida albicans [9]; 4 mm in the experiment with Escherichia coli [10]; 2 mm in experiment [12]. In addition, the zone of inhibition at 1000 µg/mL in the experiment on Escherichia coli [2] came out at 6 mm; in the experiment on Aspergillus flavus [3] it was 4 mm; in [4], 4 mm; in the experiment with Candida albicans [6] it was 5 mm; in the experiment with Pseudomonas aeruginosa [8], 3 mm; with Bacillus subtilis [11] it was 4 mm.
